# Measured values from ChEMBL document CHEMBL4265871, “Novel alkylated azoles as potent antifungals” (Eur J Med Chem, 2017).
# Key:
# [1] = Selectivity index, ratio of EC50 for toxicity in human BEAS2B cells to MIC50 for antifungal activity against Candida albicans ATCC 64124; format: cell-based; settings: BEAS-2B cells, read-out: Selectivity Index
# Method in brief: (§1)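 Selectivity index is the EC50 against the mammalian line (A549 or BEAS-2B) divided by the MIC against the given fungal strain.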
# Candida albicans [2] = experiment: Antifungal activity against Candida albicans ATCC 10231 incubated for 48 hrs by modified CLSI M27-A3 protocol based method; format: functional; settings: ATCC 10231, 48 h
# Method in brief: (§2)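 For C. albicans ATCC 10231, C. krusei ATCC 6258 and C. parapsilosis ATCC 22019, MIC-0 was read, meaning complete growth inhibition. For azole controls, MIC-2 (50% growth inhibition) was reported instead. Caspofungin and voriconazole were tested here; other controls came from earlier work.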
# Candida albicans [3] = experiment: Antifungal activity against ITC and FLC-resistant Candida albicans ATCC MYA-90819 incubated for 48 hrs by modified CLSI M27-A3 protocol based method; format: functional; settings: ATCC MYA-90819, 48 h
# [4] = Selectivity index, ratio of EC50 for toxicity in human BEAS2B cells to MIC50 for antifungal activity against Candida albicans ATCC 10231; format: cell-based; settings: BEAS-2B cells, read-out: Selectivity Index; method in brief: as §1
# [5] = Toxicity in human BEAS2B cells assessed as reduction in cell viability incubated for 24 hrs by resazurin dye based assay; settings: BEAS-2B cells
# Method in brief: (§3)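 Toxicity tested in the nucleated lines A549 and BEAS-2B to give EC50 values. Selectivity index is EC50 against the mammalian line divided by the MIC against a given fungal strain.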
# [6] = Selectivity index, ratio of EC50 for toxicity in human BEAS2B cells to MIC50 for antifungal activity against ITC and FLC-resistant Candida albicans ATCC 1237; format: cell-based; settings: BEAS-2B cells, read-out: Selectivity Index; method in brief: as §1
# [7] = Selectivity index, ratio of EC50 for toxicity in human A549 cells to MIC50 for antifungal activity against ITC and FLC-resistant Candida albicans ATCC MYA-90819; format: cell-based; settings: read-out: Selectivity Index; method in brief: as §1
# [8] = Selectivity index, ratio of EC50 for toxicity in human BEAS2B cells to MIC50 for antifungal activity against Aspergillus nidulans ATCC 38163; format: cell-based; settings: read-out: Selectivity Index; method in brief: as §1
# Candida albicans [9] = experiment: Antifungal activity against ITC and FLC-susceptible Candida albicans ATCC MYA-2876 incubated for 48 hrs by modified CLSI M27-A3 protocol based method; format: functional; settings: ATCC MYA-2876, 48 h
# Method in brief: (§4)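 Because these Candida strains show trailing growth, MIC-2 was read, meaning 50% growth inhibition. Caspofungin and voriconazole were tested here; other controls came from earlier work.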
# [10] = Selectivity index, ratio of EC50 for toxicity in human BEAS2B cells to MIC50 for antifungal activity against Aspergillus flavus ATCC MYA-3631; format: cell-based; settings: read-out: Selectivity Index; method in brief: as §1
# Aspergillus terreus = experiment: Antifungal activity against Aspergillus terreus ATCC MYA-3633 incubated for 48 hrs by CLSI M38-A2 protocol based method; format: functional; settings: ATCC MYA-3633, 48 h
# [11] = Selectivity index, ratio of EC50 for toxicity in human BEAS2B cells to MIC50 for antifungal activity against Aspergillus terreus ATCC MYA-3633; format: cell-based; settings: read-out: Selectivity Index; method in brief: as §1
# Aspergillus flavus = experiment: Antifungal activity against Aspergillus flavus ATCC MYA-3631 incubated for 48 hrs by CLSI M38-A2 protocol based method; format: functional; settings: ATCC MYA-3631, 48 h
# [12] = Selectivity index, ratio of EC50 for toxicity in human A549 cells to MIC50 for antifungal activity against ITC and FLC-resistant Candida albicans ATCC MYA-1003; format: cell-based; settings: read-out: Selectivity Index; method in brief: as §1
# Candida albicans [13] = experiment: Antifungal activity against ITC and FLC-resistant Candida albicans ATCC 1237 incubated for 48 hrs by modified CLSI M27-A3 protocol based method; format: functional; settings: ATCC 1237, 48 h; method in brief: as §4
# [14] = Selectivity index, ratio of EC50 for toxicity in human BEAS2B cells to MIC50 for antifungal activity against Candida glabrata ATCC 2001; format: cell-based; settings: BEAS-2B cells, read-out: Selectivity Index; method in brief: as §1
# [15] = Selectivity index, ratio of EC50 for toxicity in human BEAS2B cells to MIC50 for antifungal activity against ITC and FLC-resistant Candida albicans ATCC MYA-1003; format: cell-based; settings: BEAS-2B cells, read-out: Selectivity Index; method in brief: as §1
# Candida albicans [16] = experiment: Antifungal activity against ITC and FLC-resistant Candida albicans ATCC MYA-1003 incubated for 48 hrs by modified CLSI M27-A3 protocol based method; format: functional; settings: ATCC MYA-1003, 48 h; method in brief: as §4
# [17] = Selectivity index, ratio of EC50 for toxicity in human A549 cells to MIC50 for antifungal activity against Candida krusei ATCC 6258; format: cell-based; settings: read-out: Selectivity Index; method in brief: as §1
# [18] = Selectivity index, ratio of EC50 for toxicity in human BEAS2B cells to MIC50 for antifungal activity against ITC and FLC-resistant Candida albicans ATCC MYA-90819; format: cell-based; settings: BEAS-2B cells, read-out: Selectivity Index
# Method in brief: (§5)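 Ratio of the compound's EC50 against BEAS-2B cells to its MIC against the named C. albicans strain. […] For C. albicans strains other than ATCC 10231, trailing growth meant MIC-2 was taken, meaning 50% growth inhibition.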
# [19] = Selectivity index, ratio of EC50 for toxicity in human BEAS2B cells to MIC50 for antifungal activity against ITC and FLC-susceptible Candida albicans ATCC MYA-2310; format: cell-based; settings: BEAS-2B cells, read-out: Selectivity Index; method in brief: as §5
# [20] = Selectivity index, ratio of EC50 for toxicity in human BEAS2B cells to MIC50 for antifungal activity against Candida krusei ATCC 6258; format: cell-based; settings: BEAS-2B cells, read-out: Selectivity Index; method in brief: as §1
# Nakaseomyces glabratus = experiment: Antifungal activity against Candida glabrata ATCC 2001 incubated for 48 hrs by modified CLSI M27-A3 protocol based method; format: functional; settings: ATCC 2001, 48 h
# [21] = Selectivity index, ratio of EC50 for toxicity in human A549 cells to MIC50 for antifungal activity against Candida albicans ATCC 64124; format: cell-based; settings: read-out: Selectivity Index; method in brief: as §1
# Pichia kudriavzevii = experiment: Antifungal activity against Candida krusei ATCC 6258 incubated for 48 hrs by modified CLSI M27-A3 protocol based method; format: functional; settings: ATCC 6258, 48 h; method in brief: as §2
# [22] = Selectivity index, ratio of EC50 for toxicity in human A549 cells to MIC50 for antifungal activity against Aspergillus terreus ATCC MYA-3633; format: cell-based; settings: read-out: Selectivity Index; method in brief: as §1
# [23] = Selectivity index, ratio of EC50 for toxicity in human A549 cells to MIC50 for antifungal activity against Candida glabrata ATCC 2001; format: cell-based; settings: read-out: Selectivity Index; method in brief: as §1
# [24] = Selectivity index, ratio of EC50 for toxicity in human A549 cells to MIC50 for antifungal activity against ITC and FLC-susceptible Candida albicans ATCC MYA-2310; format: cell-based; settings: read-out: Selectivity Index; method in brief: as §1
# Candida albicans [25] = experiment: Antifungal activity against Candida albicans ATCC 64124 incubated for 48 hrs by modified CLSI M27-A3 protocol based method; format: functional; settings: ATCC 64124, 48 h
# [26] = Selectivity index, ratio of EC50 for toxicity in human A549 cells to MIC50 for antifungal activity against ITC and FLC-resistant Candida albicans ATCC 1237; format: cell-based; settings: read-out: Selectivity Index; method in brief: as §1
# [27] = Selectivity index, ratio of EC50 for toxicity in human A549 cells to MIC50 for antifungal activity against Candida albicans ATCC 10231; format: cell-based; settings: read-out: Selectivity Index; method in brief: as §1
# [28] = Selectivity index, ratio of EC50 for toxicity in human A549 cells to MIC50 for antifungal activity against Aspergillus nidulans ATCC 38163; format: cell-based; settings: read-out: Selectivity Index; method in brief: as §1
# Candida albicans [29] = experiment: Antifungal activity against ITC and FLC-susceptible Candida albicans ATCC MYA-2310 incubated for 48 hrs by modified CLSI M27-A3 protocol based method; format: functional; settings: ATCC MYA-2310, 48 h
# [30] = Selectivity index, ratio of EC50 for toxicity in human BEAS2B cells to MIC50 for antifungal activity against ITC and FLC-susceptible Candida albicans ATCC MYA-2876; format: cell-based; settings: BEAS-2B cells, read-out: Selectivity Index; method in brief: as §5
# [31] = Toxicity in human A549 cells assessed as reduction in cell viability incubated for 24 hrs by resazurin dye based assay; method in brief: as §3
# Aspergillus nidulans = experiment: Antifungal activity against Aspergillus nidulans ATCC 38163 incubated for 48 hrs by CLSI M38-A2 protocol based method; format: functional; settings: ATCC 38163, 48 h
# Candida parapsilosis = experiment: Antifungal activity against Candida parapsilosis ATCC 22019 incubated for 48 hrs by modified CLSI M27-A3 protocol based method; format: functional; settings: Lodderomyces parapsilosis, ATCC 22019, 48 h; method in brief: as §2
# [32] = Selectivity index, ratio of EC50 for toxicity in human A549 cells to MIC50 for antifungal activity against Aspergillus flavus ATCC MYA-3631; format: cell-based; settings: read-out: Selectivity Index; method in brief: as §1
# [33] = Selectivity index, ratio of EC50 for toxicity in human A549 cells to MIC50 for antifungal activity against ITC and FLC-susceptible Candida albicans ATCC MYA-2876; format: cell-based; settings: read-out: Selectivity Index; method in brief: as §1
smiles,measurement,setting,value
CC[C@@H]([C@H](C)O)n1ncn(-c2ccc(N3CCN(c4ccc(OC[C@@H]5CO[C@@](Cn6cncn6)(c6ccc(F)cc6F)C5)cc4)CC3)cc2)c1=O [POSACONAZOLE],selectivity ratio,[1],0.4
same,MIC50,Candida albicans [2],0.71 µM
same,MIC50,Candida albicans [3],44.7 µM
same,selectivity ratio,[4],52
same,EC50 at 24 h,[5],26 µg/mL
same,selectivity ratio,[6],2
same,selectivity ratio,[7],1
same,selectivity ratio,[8],133
same,MIC50,Candida albicans [9],11.1 µM
same,selectivity ratio,[10],108
same,MIC50,Aspergillus terreus,0.68 µM
same,selectivity ratio,[11],54
same,MIC50,Aspergillus flavus,0.34 µM
same,selectivity ratio,[12],2
same,MIC50,Candida albicans [13],22.3 µM
same,selectivity ratio,[14],217
same,selectivity ratio,[15],2
same,MIC50,Candida albicans [16],22.3 µM
same,selectivity ratio,[17],617 to 1230
same,selectivity ratio,[18],1
same,selectivity ratio,[19],1
same,selectivity ratio,[20],433 to 867
same,MIC50,Nakaseomyces glabratus,0.17 µM
same,selectivity ratio,[21],1
same,MIC50,Pichia kudriavzevii,0.09 µM
same,selectivity ratio,[22],77
same,selectivity ratio,[23],308
same,selectivity ratio,[24],1
same,MIC50,Candida albicans [25],> 89.2 µM
same,selectivity ratio,[26],2
same,selectivity ratio,[27],74
same,selectivity ratio,[28],190
same,MIC50,Candida albicans [29],44.7 µM
same,selectivity ratio,[30],3
same,EC50 at 24 h,[31],37 µg/mL
same,MIC50,Aspergillus nidulans,0.28 µM
same,MIC50,Candida parapsilosis,< 0.04 µM
same,selectivity ratio,[32],154
same,selectivity ratio,[33],5
